# Experiments:
# SK-OV-3 = assay: Antiproliferative activity against human SK-OV-3 cells assessed as cell growth inhibition at 10 uM incubated for 48 hrs by sulforhodamine B assay relative to control; type: functional
# Method in brief: (§1)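 NCI-60 single-dose screen at 10^-5 M. Cells grown in RPMI 1640 with 5% FBS and 2 mM L-glutamine, plated at 5,000–40,000 cells/well, and preincubated 24 h. Drug (DMSO stock) added and incubated 48 h at 37 °C, 5% CO2. Adherent cells fixed with cold TCA, stained with 0.4% SRB in 1% acetic acid, dye solubilized in 10 mM trizma base, A515 read. Percent growth taken against time-zero and untreated control.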
# T47D = assay: Antiproliferative activity against human T47D cells assessed as cell growth inhibition at 10 uM incubated for 48 hrs by sulforhodamine B assay relative to control; type: functional; method in brief: as §1
# MDA-MB-435 = assay: Antiproliferative activity against human MDA-MB-435 cells assessed as cell growth inhibition at 10 uM incubated for 48 hrs by sulforhodamine B assay relative to control; type: functional; method in brief: as §1
# DU-145 = assay: Antiproliferative activity against human DU-145 cells assessed as cell growth inhibition at 10 uM incubated for 48 hrs by sulforhodamine B assay relative to control; type: functional
# Method in brief: (§2)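 NCI-60 one-dose prescreen at 10^-5 M. Cells grown in RPMI 1640 with 5% FBS and 2 mM glutamine, preincubated 24 h, then exposed 48 h at 37 °C. Adherent lines TCA-fixed, SRB-stained, A515 read. Growth percent relative to time-zero and control; negative values mean cell kill.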
# KM12 = assay: Antiproliferative activity against human KM12 cells assessed as cell growth inhibition at 10 uM incubated for 48 hrs by sulforhodamine B assay relative to control; type: functional; method in brief: as §1
# TK-10 = assay: Antiproliferative activity against human TK-10 cells assessed as cell growth inhibition at 10 uM incubated for 48 hrs by sulforhodamine B assay relative to control; type: functional; method in brief: as §1
# OVCAR-5 = assay: Antiproliferative activity against human OVCAR-5 cells assessed as cell growth inhibition at 10 uM incubated for 48 hrs by sulforhodamine B assay relative to control; type: functional; method in brief: as §1
# RXF 393 = assay: Antiproliferative activity against human RXF 393 cells assessed as cell growth inhibition at 10 uM incubated for 48 hrs by sulforhodamine B assay relative to control; type: functional; method in brief: as §1
# Calf thymus DNA = assay: Binding affinity to calf thymus DNA assessed as quenching constant at temperature of 298 K by fluorescence spectroscopic method; type: nucleic-acid assay; settings: Bos taurus
# NCI-H460 = assay: Antiproliferative activity against human NCI-H460 cells assessed as cell growth inhibition at 10 uM incubated for 48 hrs by sulforhodamine B assay relative to control; type: functional; method in brief: as §1
# CAKI-1 = assay: Antiproliferative activity against human CAKI-1 cells assessed as cell growth inhibition at 10 uM incubated for 48 hrs by sulforhodamine B assay relative to control; type: functional
# Method in brief: (§3)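 Single-dose NCI-60 prescreen at 10^-5 M. Cells in RPMI 1640 with 5% FBS and 2 mM L-glutamine, seeded 5,000–40,000 cells/well with 24 h preincubation, then drug exposure for 48 h at 37 °C under 5% CO2. Growth read by SRB staining of TCA-fixed cells at 515 nm against time-zero and untreated controls. Negative growth values denote cell kill.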
# BT-549 = assay: Antiproliferative activity against human BT-549 cells assessed as cell growth inhibition at 10 uM incubated for 48 hrs by sulforhodamine B assay relative to control; type: functional; method in brief: as §3
# HT-29 = assay: Antiproliferative activity against human HT-29 cells assessed as cell growth inhibition at 10 uM incubated for 48 hrs by sulforhodamine B assay relative to control; type: functional; method in brief: as §1
# SN12C = assay: Growth inhibition against human SN12C cells incubated for 48 hrs by sulforhodamine B assay; type: functional
# SNB-19 = assay: Antiproliferative activity against human SNB-19 cells assessed as cell growth inhibition at 10 uM incubated for 48 hrs by sulforhodamine B assay relative to control; type: functional; method in brief: as §1
# NCI-H226 = assay: Antiproliferative activity against human NCI-H226 cells assessed as cell growth inhibition at 10 uM incubated for 48 hrs by sulforhodamine B assay relative to control; type: functional; method in brief: as §1
# HCC 2998 = assay: Antiproliferative activity against human HCC 2998 cells assessed as cell growth inhibition at 10 uM incubated for 48 hrs by sulforhodamine B assay relative to control; type: functional; method in brief: as §2
# Malme-3M = assay: Antiproliferative activity against human Malme-3M cells assessed as cell growth inhibition at 10 uM incubated for 48 hrs by sulforhodamine B assay relative to control; type: functional; method in brief: as §1
# NCI-H322M = assay: Antiproliferative activity against human NCI-H322M cells assessed as cell growth inhibition at 10 uM incubated for 48 hrs by sulforhodamine B assay relative to control; type: functional; method in brief: as §1
# HOP-62 = assay: Antiproliferative activity against human HOP-62 cells assessed as cell growth inhibition at 10 uM incubated for 48 hrs by sulforhodamine B assay relative to control; type: functional; method in brief: as §2
# OVCAR-4 = assay: Antiproliferative activity against human OVCAR-4 cells assessed as cell growth inhibition at 10 uM incubated for 48 hrs by sulforhodamine B assay relative to control; type: functional; method in brief: as §1
# UACC-62 = assay: Antiproliferative activity against human UACC-62 cells assessed as cell growth inhibition at 10 uM incubated for 48 hrs by sulforhodamine B assay relative to control; type: functional; method in brief: as §1
# A549 = assay: Antiproliferative activity against human A549 cells assessed as cell growth inhibition at 10 uM incubated for 48 hrs by sulforhodamine B assay relative to control; type: functional; method in brief: as §3
# UACC-257 = assay: Antiproliferative activity against human UACC-257 cells assessed as cell growth inhibition at 10 uM incubated for 48 hrs by sulforhodamine B assay relative to control; type: functional; method in brief: as §1
# HL-60 = assay: Antiproliferative activity against human HL-60 cells assessed as cell growth inhibition at 10 uM incubated for 48 hrs by sulforhodamine B assay relative to control; type: functional; method in brief: as §2
# SK-MEL-2 = assay: Antiproliferative activity against human SK-MEL-2 cells assessed as cell growth at 0.0001 M incubated for 48 hrs by SRB assay relative to control; type: functional; settings: read-out: Activity
# COLO 205 = assay: Antiproliferative activity against human COLO 205 cells assessed as cell growth inhibition at 10 uM incubated for 48 hrs by sulforhodamine B assay relative to control; type: functional; method in brief: as §3
# SNB-75 = assay: Antiproliferative activity against human SNB-75 cells assessed as cell growth inhibition at 10 uM incubated for 48 hrs by sulforhodamine B assay relative to control; type: functional; method in brief: as §1
# HCT-15 = assay: Antiproliferative activity against human HCT-15 cells assessed as cell growth inhibition at 10 uM incubated for 48 hrs by sulforhodamine B assay relative to control; type: functional; method in brief: as §2
# OVCAR-8 = assay: Antiproliferative activity against human OVCAR-8 cells assessed as cell growth inhibition at 10 uM incubated for 48 hrs by sulforhodamine B assay relative to control; type: functional; method in brief: as §1
# MDA-MB-468 = assay: Antiproliferative activity against human MDA-MB-468 cells assessed as cell growth inhibition at 10 uM incubated for 48 hrs by sulforhodamine B assay relative to control; type: functional; method in brief: as §1
# SK-MEL-28 = assay: Antiproliferative activity against human SK-MEL-28 cells assessed as cell growth inhibition at 10 uM incubated for 48 hrs by sulforhodamine B assay relative to control; type: functional; method in brief: as §1
smiles,measurement,setting,value
c1ccc(Cn2cnc3ccc(-c4nc(-c5ccc6c(c5)ncn6C5CCCCC5)cn5ccnc45)cc32)cc1,inhibition at 10 µM,SK-OV-3,-22.2%
same,inhibition at 10 µM,T47D,-2.12%
same,inhibition at 10 µM,MDA-MB-435,-6.16%
same,inhibition at 10 µM,DU-145,-28.2%
same,inhibition at 10 µM,KM12,-39.4%
same,inhibition at 10 µM,TK-10,94.8%
same,inhibition at 10 µM,OVCAR-5,-29%
same,inhibition at 10 µM,RXF 393,-76.9%
same,Kq,Calf thymus DNA,1.19 10^12/M/s
same,inhibition at 10 µM,NCI-H460,-20.3%
same,inhibition at 10 µM,CAKI-1,56.7%
same,inhibition at 10 µM,BT-549,-44.7%
same,inhibition at 10 µM,HT-29,-48.7%
same,GI50,SN12C,2.27 µM
same,inhibition at 10 µM,SNB-19,80.4%
same,inhibition at 10 µM,NCI-H226,-63.1%
same,inhibition at 10 µM,HCC 2998,-88%
same,inhibition at 10 µM,Malme-3M,-15.4%
same,inhibition at 10 µM,NCI-H322M,84%
same,inhibition at 10 µM,HOP-62,-9.39%
same,inhibition at 10 µM,OVCAR-4,83.2%
same,inhibition at 10 µM,UACC-62,-31.2%
same,inhibition at 10 µM,A549,-5.05%
same,inhibition at 10 µM,UACC-257,-32.7%
same,inhibition at 10 µM,HL-60,-20.8%
same,growth at 100 µM,SK-MEL-2,-33%
same,inhibition at 10 µM,COLO 205,-29.9%
same,inhibition at 10 µM,SNB-75,-67.4%
same,inhibition at 10 µM,HCT-15,-9.03%
same,inhibition at 10 µM,OVCAR-8,97.5%
same,inhibition at 10 µM,MDA-MB-468,-35.7%
same,inhibition at 10 µM,SK-MEL-28,99.6%
